Results published in PMC5132082 (Clinical Pharmacology in Drug Development, 2016).
Read-outs that look alike come from different tables or passages of the source. Marks after values point to notes of the source that are not given here. Each block holds one molecule with its values, some of them ahead of it.

Legend:
[1] = type: in vivo, human; settings: for AUC0–∞ ratio of geometric means (90%CI) / Cmax ratio of geometric means (90%CI) / CL/F ratio of geometric means (90%CI) / Vz/F ratio of geometric means (90%CI): ANOVA; for Tmax median difference (90%CI): Hodges-Lehmann estimate; for t1/2 geometric mean difference: severely renal impaired vs healthy matched
[2] = cited from earlier work
[3] = type: in vivo, human; settings: M12
Method in brief: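 Urine collected predose (≤60 min before dosing) and over 0‒8, 8‒24, 24‒48 and 48‒72 h postdose. M12 measured by achiral LC-MS/MS (LLOQ 5 ng/mL). Excreted amount = urine concentration × interval urine volume. Renal clearance = cumulative 72-h urinary M12 divided by plasma AUC0–72. Summarised descriptively by group.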

[4] = cited from earlier work; remark: listed apart in the source
[5] = cited from earlier work; remark: listed apart in the source
[6] = moderate and severe hepatic impairment; cited from earlier work
[7] = population pharmacokinetic model built in a phase 3 study; cited from earlier work
Safety monitoring = type: in vivo, human; settings: for subjects reporting AEs: single oral 30 mg
Method in brief: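 Subjects were confined from the evening before dosing through the PK sampling period. Monitoring ran throughout the study and covered adverse events, complete physical examinations, vital signs, 12-lead ECGs, clinical laboratory safety tests and prior and concomitant medications. Follow-up safety visit 11‒18 days after dosing.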

[8] = M12, mild renal impaired/healthy matched
[9] = M12, moderate renal impaired/healthy matched
[10] = M12, severe renal impaired/healthy matched
[11] = M12, subjects with mild renal impairment
[12] = M12, subjects with moderate renal impairment
[13] = M12, subjects with severe renal impairment
[14] = apremilast, mild renal impaired/healthy matched
[15] = apremilast, moderate renal impaired/healthy matched
[16] = apremilast, moderate renal impairment group
[17] = apremilast, severe renal impaired/healthy matched
[18] = apremilast, severe renal impairment vs healthy matched
[19] = apremilast, subjects with severe renal impairment
[20] = healthy subjects, single oral dose

- AUC0–∞ ratio of geometric means (90%CI) [1, 8]: 129.6 (99.5–168.8) %
- Cmax ratio of geometric means (90%CI) [1, 8]: 130.8 (91.7–186.6) %
- AUC0–∞ ratio of geometric means (90%CI) [1, 9]: 161.4 (122.8–212.3) %
- Cmax ratio of geometric means (90%CI) [1, 9]: 116.9 (81.9–166.8) %
- Tmax median difference (90%CI) ([1]; M12, severe renal impaired vs healthy matched): 6.25 (2.975–11.0) h
- AUC0–∞ ratio of geometric means (90%CI) [1, 10]: 291.7 (204.3–416.4) %
- Cmax ratio of geometric means (90%CI) [1, 10]: 142.9 (106.3–192.1) %
- t1/2 geometric mean difference ([1]; M12): 10.498 ^d (NC) h
- AUC0–∞ higher than in healthy matched subjects [1, 11]: 29.6%
- Cmax higher than in healthy matched subjects [1, 11]: 30.8%
- AUC0–∞ higher than in healthy matched subjects [1, 12]: 61.4%
- Cmax higher than in healthy matched subjects [1, 12]: 16.9%
- Tmax delayed compared with healthy matched subjects ([1]; M12, subjects with renal impairment (severe study), P ≤ .05): ≈ 6.25 hours
- increase in AUC0–∞ vs healthy matched subjects [1, 13]: 191.7%
- increase in Cmax vs healthy matched subjects [1, 13]: 42.9%
- geometric mean renal clearance ([3]; healthy subjects matched with subjects with mild renal impairment): 3.67 L/h
- geometric mean renal clearance ([3]; healthy subjects matched with subjects with moderate renal impairment): 3.02 L/h
- renal clearance decreased ([3]; subjects with mild or moderate renal impairment): ≈ 40%
- geometric mean renal clearance ([3]; subjects with mild renal impairment, urine 0-72 h / plasma AUC 0-72 h): 2.35 L/h
- geometric mean renal clearance ([3]; subjects with moderate renal impairment): 1.84 L/h
Compound: CCOc1cc([C@@H](CS(C)(=O)=O)N2C(=O)c3cccc(NC(C)=O)c3C2=O)ccc1O[C@@H]1O[C@H](C(=O)O)[C@@H](O)[C@H](O)[C@H]1O [M12, O‐desmethyl apremilast glucuronide]
- pharmacological activity [2]: pharmacologically inactive
- share of the circulating radioactivity ([4]; after a single oral dose of [14C]apremilast): 39%

Compound: CCOc1cc(CC(=O)N[C@@H](CC(C)C)c2ccccc2N2CCCCC2)ccc1C(=O)O [repaglinide]
- fraction of unchanged drug excreted through urine (fe) ([5]; healthy volunteers): < 0.1%
- mean half-life increase ([5]; subjects with severe renal impairment, after 1 week of treatment): ~4 fold

Compound: CCOc1cc([C@@H](CS(C)(=O)=O)N2C(=O)c3cccc(NC(C)=O)c3C2=O)ccc1OC [apremilast]
- effect of hepatic impairment on pharmacokinetic profile [6]: largely unaffected
- disease effect of PsA: slower clearance [7]: ≈ 36%
- Tmax median difference (90%CI) ([1]; apremilast, mild renal impaired vs healthy matched): 0.0 (‐1.00 to 1.00) P > .9999 h
- AUC0–∞ ratio of geometric means (90%CI) [1, 14]: 85.9 (65.8–112.0) %
- CL/F ratio of geometric means (90%CI) [1, 14]: 116.5 (89.3–151.9) %
- Cmax ratio of geometric means (90%CI) [1, 14]: 106.2 (84.7–133.1) %
- Vz/F ratio of geometric means (90%CI) [1, 14]: 120.4 (92.2–157.2) %
- Tmax median difference (90%CI) ([1]; apremilast, moderate renal impaired vs healthy matched): 1.0 (‐0.50 to 2.50) P = .25 h
- AUC0–∞ ratio of geometric means (90%CI) [1, 15]: 122.1 (93.6–159.3) %
- CL/F ratio of geometric means (90%CI) [1, 15]: 81.9 (62.8–106.8) %
- Cmax ratio of geometric means (90%CI) [1, 15]: 87.5 (69.8–109.7) %
- Vz/F ratio of geometric means (90%CI) [1, 15]: 103.2 (79.0–134.8) %
- AUC0–∞ higher relative to healthy matched subjects [1, 16]: ≈ 22%
- Cmax lower relative to healthy matched subjects [1, 16]: ≈ 13%
- Tmax median difference (90%CI) ([1]; apremilast, severe renal impaired vs healthy matched): 0.00 (‐1.5 to 1.5) P > .9999 h
- Vz/F ratio of geometric means ([1]; apremilast, severe renal impaired/healthy matched, 90%CI not calculated): 67.35 (NC) %
- AUC0–∞ ratio of geometric means (90%CI) [1, 17]: 188.5 (132.5–268.0) %
- CL/F ratio of geometric means (90%CI) [1, 17]: 53.10 (37.3–75.4) %
- Cmax ratio of geometric means (90%CI) [1, 17]: 141.6 (102.9–194.8) %
- VZ/F decreased [1, 18]: ~32.7%
- t1/2 prolonged [1, 18]: ≈ 27%
- t1/2 geometric mean difference ([1]; apremilast): 2.485 ^d (NC) h
- AUC0–∞ higher compared with healthy matched subjects [1, 19]: 88.5% and ≈ 89%
- Cmax higher compared with healthy matched subjects [1, 19]: 41.6%
- apparent clearance relative to that of healthy matched subjects [1, 19]: ≈ 53%
- deaths or AEs leading to discontinuation (Safety monitoring; both studies): No deaths or AEs leading to discontinuation occurred
- overall safety finding (Safety monitoring; both studies, single oral 30-mg dose): no unexpected AEs or safety signals
- subjects with AEs considered possibly related to study medication or procedures (Safety monitoring; healthy matched group of severe study): 2
- subjects reporting AEs (Safety monitoring; healthy matched group of severe study (n = 8)): 2
- subjects with AEs suspected to be related to study medication or procedures (Safety monitoring; healthy matched groups of mild and moderate study): 3
- subjects reporting AEs (Safety monitoring; healthy matched groups of mild and moderate study (n = 16)): 5
- subjects with AEs suspected to be related to study medication or procedures (Safety monitoring; mild renal impairment group): 2
- subjects reporting AEs (Safety monitoring; mild renal impairment group (n = 8)): 2
- subjects with AEs suspected to be related to study medication or procedures (Safety monitoring; moderate renal impairment group): 1
- subjects reporting AEs (Safety monitoring; moderate renal impairment group (n = 8)): 2
- subjects with AEs considered possibly related to study medication or procedures (Safety monitoring; severe renal impairment group): 3
- subjects reporting AEs (Safety monitoring; severe renal impairment group (n = 8)): 4
- absolute bioavailability [4, 20]: ≈ 73%
- given dose excreted in urine unchanged [4, 20]: ≈ 3%
